Assay results as given in PubChem BioAssay.
Results filed as inconclusive are left out.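 Rule for the calls, unless noted: active = growth inhibition above 25% in both replicates, a cutoff set 3 SD above the mean; inconclusive = above 25% in only one replicate; inactive = the rest.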

How the values were obtained:
[1] = S. cerevisiae growth inhibition in permissive medium (OD615), pilot counter-assay for S. cerevisiae lifespan shortening project, permissive growth control (AID 705); details: OD615, 24 h, at 10 µM, active compounds read high
Procedure, shortened: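 assay system = Saccharomyces cerevisiae strain carrying genetically modified DeaD replicative-lifespan system | medium = SC raffinose/galactose permissive medium | dosing = 10 µM single dose, 0.25% DMSO | schedule = 24 h compound exposure at 30 °C after 4 h pre-growth | measured by = OD at 615 nm | read-out basis = growth inhibition from lowered OD615 after 24 h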

[2] = S. cerevisiae growth inhibition in restrictive medium, OD615, pilot screen, restrictive growth control, yeast lifespan reduction project (AID 706;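 active = growth inhibition above a set limit, 3 SD over mean compound inhibition, in both replicates, cut at about 43% in these data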;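 note: modified DeaD lifespan yeast strain shifted to restrictive glucose medium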); details: OD615, 48 h, at 10 µM, active compounds read high
Procedure, shortened: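 Buffer or medium: CSMM-D glucose medium. Material: genetically modified Saccharomyces cerevisiae, DeaD replicative lifespan assay strain. Times: 48 h compound exposure at 30 °C. Measured by: optical density at 615 nm.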

[3] = doxorubicin toxicity protection in MRP-1 cells – H69AR cells, CellTiter-Glo, duplicate, MRP-1 activator project, pilot screen (AID 807;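 active = viability increase at or above a cutoff of the median across tested compounds plus 3 SD, cut at about 8.5% in these data, passing the limit was not always enough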;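 note: compound pretreatment 18-22 h then 72 h combined with doxorubicin; 0% = doxorubicin alone and 100% = vehicle without doxorubicin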); details: H69AR viability with doxorubicin, CellTiter-Glo luminescence; at 10 µM; active compounds read high
[4] = viability of HCT116 without oncogenic beta-catenin – human colon tumor cells, pilot screen (AID 823;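 active = cell viability at or below a set limit in both duplicate runs, the limit being the all-compound median minus 4 SD, cut at about 23% in these data, passing the limit was not always enough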;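 note: 0% = wells killed by 20 µM Hyamine and 100% = untreated DMSO cell wells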); details: HCT116 beta-catenin knockout viability, CellTiter-Glo, 60 h; at 10 µM; active compounds read low
[5] = viability of PTEN-null HCT116 cells – cell-based, HCT116 clonal line, CellTiter-Glo, pilot screen (AID 824;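 active = viability at or below 27.92% in each of two runs, the all-compound median minus 4 SD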;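 note: 0% = 20 µM Hyamine control and 100% = vehicle cell control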); details: HCT116 PTEN-deleted viability, 60 h, at 10 µM, active compounds read low
[6] = RAM pathway blockade in budding yeast – dse1pr::URA3 reporter, 5-FOA selection, pilot screen (AID 869;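 active = inhibition over a set limit, the all-compound mean plus 3 SD, in both replicate runs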;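 note: 0% = DMSO wells with no growth and 100% = 10 µM 1-NA-PP1 with full growth; RAM network block rescues cells from 5-FOA so hits raise OD615 growth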); details: S. cerevisiae dse1pr::URA3 5-FOA growth, OD615, 2 d; at 10 µM; active compounds read high; strain carries analog-sensitive mutant Cbk1 kinase
[7] = RAM signaling pathway blockade in yeast – S. cerevisiae, Pdr1DBD-CYC8 efflux-inhibited sensitized strain, primary screen (AID 1298;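 active = RAM network inhibition above 8.4% in each of two replicates, 3 SD over the compound average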;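 note: 0% = DMSO untreated cells without growth and 100% = 10 µM 1-NA-PP1 full growth; higher means more yeast growth rescued from 5-FOA killing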); details: S. cerevisiae cbk1-as DSE1-URA3 strain, 5-FOA growth OD615, 2 d; at 50 µM; active compounds read high

Cc1onc(-c2ccccc2Cl)c1C(=O)Nc1c(C)n(C)n(-c2ccccc2)c1=O
inactive: growth inhibition [1] -7.2% | growth inhibition [2] 3.75% | viability increase [3] 0.84% | viability [4] 104% | viability [5] 103% | inhibition [6] 0.355% | RAM network inhibition [7] 3.34%

O=C(c1ccc(NC2=NC3CS(=O)(=O)CC3S2)cc1)N1CCN(C(=O)c2ccco2)CC1 (configuration not stated)
inactive: growth inhibition [1] -12.1% | growth inhibition [2] -8.33% | viability increase [3] 0.69% | viability [4] 104% | viability [5] 98.3% | inhibition [6] 2.96% | RAM network inhibition [7] 4.06%

COC(=O)C1=C(O)CSC1=Nc1cccc(C(F)(F)F)c1
inactive: growth inhibition [1] -1.75% | growth inhibition [2] 8.3% | viability increase [3] -0.93% | viability [4] 101% | viability [5] 96.3% | inhibition [6] 0.625% | RAM network inhibition [7] 3.1%

Cn1c(=O)c2c(SCC(=O)c3ccccc3)nc(C3CC3)nc2n(C)c1=O
inactive: growth inhibition [1] 13.4% | growth inhibition [2] 7.46% | viability increase [3] -2.05% | viability [4] 76.8% | viability [5] 77.8% | inhibition [6] 1.17% | RAM network inhibition [7] -1.03%

Cc1nc2ccccn2c1/C(O)=C1\C(=O)C(=O)N(CCCN(C)C)C1c1ccc(Cl)cc1 (configuration not stated)
inactive: growth inhibition [1] -12.2% | growth inhibition [2] -4.13% | viability increase [3] -1.34% | viability [4] 109% | viability [5] 95.9% | inhibition [6] 0.18% | RAM network inhibition [7] -1.78%

Cc1cc(N2CCOCC2)nc(SCC(=O)c2ccccc2)n1
inactive: growth inhibition [1] -16.5% | growth inhibition [2] -4.63% | viability increase [3] -1.98% | viability [4] 99% | viability [5] 91.7% | inhibition [6] 2.53% | RAM network inhibition [7] 2.06%

c1ccc(Sc2nc(N3CCCCC3)nc(N3CCCCC3)n2)nc1
inactive: growth inhibition [1] 4.63% | growth inhibition [2] -1.59% | viability increase [3] 0.32% | viability [4] 89.3% | viability [5] 86.5% | inhibition [6] 0.735% | RAM network inhibition [7] 4.97%

CC1=CS/C(=C(/C#N)C(=O)NCc2ccco2)N1c1ccccc1
inactive: growth inhibition [1] -0.435% | growth inhibition [2] -4.64% | viability increase [3] -2.99% | viability [4] 117% | viability [5] 97.6% | inhibition [6] 2.08% | RAM network inhibition [7] 1.49%

CC1(C)Oc2ccc3ccc(=O)oc3c2-c2cnoc21
inactive: growth inhibition [1] 0.81% | growth inhibition [2] 5.33% | viability increase [3] -0.4% | viability [4] 104% | viability [5] 96.3% | inhibition [6] 1.08% | RAM network inhibition [7] 4.79%

Cc1ccc(C(=O)CC2(O)C(=O)N(C)c3ccccc32)o1 (configuration not stated)
inactive: growth inhibition [1] -7.12% | growth inhibition [2] -13.5% | viability increase [3] -2.33% | viability [4] 99.3% | viability [5] 96.2% | inhibition [6] 0.645% | RAM network inhibition [7] 1.32%

O=C(c1csc2c1CCCC2)n1cccn1
inactive: growth inhibition [1] 13.2% | growth inhibition [2] 15.7% | viability increase [3] -0.86% | viability [4] 98.7% | viability [5] 106% | inhibition [6] 1.69% | RAM network inhibition [7] -0.11%

Cc1csc2ncc(C(=O)Nc3ccc4c(c3)OCCO4)c(=O)n12
inactive: growth inhibition [1] -13.1% | growth inhibition [2] -17.3% | viability increase [3] -2.34% | viability [4] 102% | viability [5] 97.5% | inhibition [6] 2.96% | RAM network inhibition [7] 6.97%

CC(=O)Nc1sc(N)nc1-c1ccccc1
inactive: growth inhibition [1] -7.75% | growth inhibition [2] 16.2% | viability increase [3] 0.94% | viability [4] 88.7% | viability [5] 99.5% | inhibition [6] 0.055% | RAM network inhibition [7] 3.89%

O=C(Cn1cnc2ccccc2c1=O)N(Cc1ccco1)c1ccc(O)cc1
inactive: growth inhibition [1] -4.45% | growth inhibition [2] -19.6% | viability increase [3] -1.76% | viability [4] 92% | viability [5] 89.8% | inhibition [6] 0.94% | RAM network inhibition [7] -0.26%

CC(C)CNC1=CC(=O)CC(c2ccco2)C1 (configuration not stated)
inactive: growth inhibition [1] -13% | growth inhibition [2] -15.9% | viability increase [3] -1.92% | viability [4] 91.5% | viability [5] 93.8% | inhibition [6] 1.17% | RAM network inhibition [7] -0.73%

CCN(CC)CCCNc1nc2ccccc2[nH]1
inactive: growth inhibition [1] -4% | growth inhibition [2] -5.4% | viability increase [3] -0.63% | viability [4] 99% | viability [5] 98.3% | inhibition [6] 0.52% | RAM network inhibition [7] 4.31%

Brc1ccc(-c2nnc(-c3ccco3)o2)cc1
inactive: growth inhibition [1] -19.6% | growth inhibition [2] -17.3% | viability increase [3] 0.83% | viability [4] 95.1% | viability [5] 93.9% | inhibition [6] 0.93% | RAM network inhibition [7] 7.37%

CC(C)COC(=O)c1ccc(NC(=O)C2C3CCC(C3)C2C(=O)O)cc1 (configuration not stated)
inactive: growth inhibition [1] -7.04% | growth inhibition [2] -5.98% | viability increase [3] 0.09% | viability [4] 87.4% | viability [5] 90% | inhibition [6] 0.68% | RAM network inhibition [7] 0.37%

Cc1cc(Nc2ccc(Br)cc2)n2nc(C)nc2n1
inactive: growth inhibition [1] -14% | growth inhibition [2] -2.33% | viability increase [3] -2.63% | viability [4] 96.2% | viability [5] 88.3% | inhibition [6] 2.85% | RAM network inhibition [7] 4.46%

CCOC(=O)c1ccc(NC(=O)C2CCN(S(=O)(=O)c3ccccc3)CC2)cc1
inactive: growth inhibition [1] -12.1% | growth inhibition [2] -10.7% | viability increase [3] -2.54% | viability [4] 66.4% | viability [5] 70.2% | inhibition [6] 1.47% | RAM network inhibition [7] 6.37%

COCC(=O)NCCc1nc2ccccc2[nH]1
inactive: growth inhibition [1] -0.385% | growth inhibition [2] 1.45% | viability increase [3] -2.27% | viability [4] 98.7% | viability [5] 99.1% | inhibition [6] -0.325% | RAM network inhibition [7] 0.89%

O=C(Cn1nc(-c2ccccc2)ccc1=O)N1CCOCC1
inactive: growth inhibition [1] 4.29% | growth inhibition [2] 8.44% | viability increase [3] -0.71% | viability [4] 96% | viability [5] 108% | inhibition [6] -0.155% | RAM network inhibition [7] 0.21%

C=CCOc1ccc(/C(O)=C2/C(=O)C(=O)N(CCCn3ccnc3)C2c2cccs2)cc1 (configuration not stated)
inactive: growth inhibition [1] -13.8% | growth inhibition [2] 0.445% | viability increase [3] 1.46% | viability [4] 95.2% | viability [5] 98.6% | inhibition [6] -0.285% | RAM network inhibition [7] 1.02%

Cc1ccc(NS(=O)(=O)c2cc(C(=O)O)ccc2Cl)cc1
inactive: growth inhibition [1] -5.58% | growth inhibition [2] -5.51% | viability increase [3] -1.55% | viability [4] 100% | viability [5] 95.2% | inhibition [6] 1.16% | RAM network inhibition [7] 7.99%

CC1CCCC(C)N1c1nnc(NC(=O)Cn2c(=O)oc3ccccc32)s1 (configuration not stated)
inactive: growth inhibition [1] -4.67% | growth inhibition [2] 9.9% | viability increase [3] 0.39% | viability [4] 95.1% | viability [5] 99.2% | inhibition [6] 1.85% | RAM network inhibition [7] 3.6%

Brc1ccc(-c2nnc(-c3ccccc3Br)o2)cc1
inactive: growth inhibition [1] 0.385% | growth inhibition [2] -1.09% | viability increase [3] -1.12% | viability [4] 87.9% | viability [5] 79.2% | inhibition [6] 2.09% | RAM network inhibition [7] 11.3%

CCc1ccc(N2C(=O)c3sc4nnc(C)c(=O)n4c3C2=O)cc1
inactive: growth inhibition [1] -19.9% | growth inhibition [2] -7.66% | viability increase [3] -1% | viability [4] 87.9% | viability [5] 76.9% | inhibition [6] 1.4% | RAM network inhibition [7] 0.21%

CC(=O)N1C(C(=O)O)CSC1c1ccc(C)cc1 (configuration not stated)
inactive: growth inhibition [1] 4.69% | growth inhibition [2] 8.76% | viability increase [3] -0.04% | viability [4] 95.3% | viability [5] 95.6% | inhibition [6] -0.43% | RAM network inhibition [7] -1.41%

Cc1cc(N2CCN(C(c3ccccc3)c3ccc(Cl)cc3)CC2)n2ncnc2n1 (configuration not stated)
inactive: growth inhibition [1] -1.52% | growth inhibition [2] 7.98% | viability increase [3] -4.33% | viability [4] 66.1% | viability [5] 63.2% | inhibition [6] 0.13% | RAM network inhibition [7] 3.39%

Cn1c(=O)[nH]c(=O)c2c1nc(N1CCCCCC1)n2CCSc1nc2ccccc2o1
inactive: growth inhibition [1] -8.05% | growth inhibition [2] -7.14% | viability increase [3] -3.78% | viability [4] 95.4% | viability [5] 91.3% | inhibition [6] 1.73% | RAM network inhibition [7] 3.18%

COc1ccc(OC)c(NC(=O)c2ccc(NC(C)=O)cc2)c1
inactive: growth inhibition [1] -22.5% | growth inhibition [2] -12.5% | viability increase [3] 0.76% | viability [4] 109% | viability [5] 101% | inhibition [6] 1.2% | RAM network inhibition [7] 5.24%

CCC(=O)NCc1nc2ccccc2n1Cc1ccccc1F
inactive: growth inhibition [1] -7.37% | growth inhibition [2] -27% | viability increase [3] -0.04% | viability [4] 99.1% | viability [5] 99.2% | inhibition [6] 0.885% | RAM network inhibition [7] 2.45%

COCCNC(=O)c1cc2c(-c3ccc(Cl)cc3)nn(C)c2s1
inactive: growth inhibition [1] 3.03% | growth inhibition [2] 8.65% | viability increase [3] -6% | viability [4] 64.6% | viability [5] 71% | inhibition [6] 0.32% | RAM network inhibition [7] 10.4%

CCCCCOC(=O)Cn1c(=O)oc2ccccc21
inactive: growth inhibition [1] -7.12% | growth inhibition [2] 4.42% | viability increase [3] -1.13% | viability [4] 90.3% | viability [5] 97.8% | inhibition [6] 0.385% | RAM network inhibition [7] 4.28%

Cc1nnc(NC(=O)CSc2cn(Cc3ccccc3)c3ccccc23)s1
inactive: growth inhibition [1] -8.99% | growth inhibition [2] -0.275% | viability increase [3] -2.83% | viability [4] 82.2% | viability [5] 81.2% | inhibition [6] 2.86% | RAM network inhibition [7] 2.77%

Cc1nnc(SCCC(C)C)[nH]c1=O
inactive: growth inhibition [1] -1.1% | growth inhibition [2] 0.225% | viability increase [3] -2.93% | viability [4] 101% | viability [5] 99.7% | inhibition [6] 0.745% | RAM network inhibition [7] 3.25%
